A short description of data set [1]: Stability in human liver microsomes assessed as compound remaining after 60 mins. It counts as ADME, Microsome. Particulars: read-out: Stability. In outline: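 Human liver microsomes incubated with compound for 60 minutes; value reported as % of compound remaining.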
A short description of data set [2]: Lipophilicity, log D of the compound. It is filed as physicochemical. To be noted: octanol/water.
Data set [3] is described as follows: Apparent permeability in human Caco2 cells. It is filed as ADME, cell-based. To be noted: Caco-2.
Data set [4] deals with T1, Nuclear receptor ROR-gamma (Homo sapiens, UniProt P51449).
T1 sequence (P51449 whole entry): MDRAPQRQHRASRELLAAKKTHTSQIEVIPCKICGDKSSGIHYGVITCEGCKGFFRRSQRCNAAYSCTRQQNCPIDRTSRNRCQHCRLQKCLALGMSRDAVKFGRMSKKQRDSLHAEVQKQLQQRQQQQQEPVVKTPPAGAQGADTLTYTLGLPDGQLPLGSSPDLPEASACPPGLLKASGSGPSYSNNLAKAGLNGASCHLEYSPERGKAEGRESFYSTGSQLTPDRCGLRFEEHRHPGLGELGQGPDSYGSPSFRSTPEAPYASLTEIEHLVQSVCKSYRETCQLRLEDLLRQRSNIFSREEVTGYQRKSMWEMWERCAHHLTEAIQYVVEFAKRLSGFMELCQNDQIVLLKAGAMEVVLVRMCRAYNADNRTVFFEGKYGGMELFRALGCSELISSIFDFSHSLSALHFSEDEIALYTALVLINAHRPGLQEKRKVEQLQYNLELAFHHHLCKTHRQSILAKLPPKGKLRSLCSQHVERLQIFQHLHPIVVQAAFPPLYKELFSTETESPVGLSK
The data set can be described thus: Inhibition of human GAL4-fused RORgamma LBD transcriptional activity expressed in CHOK1 cells after 2 days by luciferase reporter gene assay. It counts as cell-based.

Bounds are passed on as bounds.

With `Cc1ccc(NC(=O)C[C@H](CCC(=O)[O-])c2noc(-c3nnc(CC(C)C)s3)c2C2CC2)c(Cl)c1.[Na+]`, the remaining at 1 h in data set [1] came to 78%. In data set [2], this molecule came in with a pH-dependent lipophilicity (logD) of 3.4. Also, the Papp in data set [3] is 10 ×10⁻⁶ cm/s. The EC50 in data set [4] was found to be 56 nM.
Turning to `Cc1ccc(NC(=O)C[C@H](CCC(=O)O)c2noc(-c3ccc(CC(C)C)cc3)c2C2CC2)c(Cl)c1`, the remaining at 1 h in data set [1] worked out at 80%. In data set [2], this molecule registered a logD of 4.8. Also, the Papp in data set [3] is 16 ×10⁻⁶ cm/s. In data set [4], this molecule gave an EC50 of 44 nM.
`Cc1ccc(NC(=O)CCc2nnc(CCCC(C)C)n2C2CC2)c(C)c1`: the remaining at 1 h in data set [1] was 27%. Besides, the logD in data set [2] was 3.9. The Papp in data set [3] turned out to be 36 ×10⁻⁶ cm/s.
For `Cc1ccc(NC(=O)C[C@H](CCC(=O)[O-])c2noc(-c3cc(CC(C)C)no3)c2C2CC2)c(Cl)c1.[Na+]`, the remaining at 1 h in data set [1] amounted to 54%. Further, in data set [2], the logD was found to be 3.8. Moreover, the Papp in data set [3] was determined as 28 ×10⁻⁶ cm/s. Further, a half-maximal response in data set [4] (EC50) required 12 nM.
Turning to `Cc1ccc(NC(=O)C[C@H](CCC(=O)[O-])c2noc(-c3cnc(CC(C)C)s3)c2C2CC2)c(Cl)c1.[Na+]`, in data set [1], the remaining at 1 h was 54%. Moreover, the logD in data set [2] is 3.8. Also, the Papp in data set [3] worked out at 34 ×10⁻⁶ cm/s. Further, the midpoint of the response in data set [4], the EC50, lay at 17 nM.
As for `Cc1ccc(NC(=O)CC(CCN)c2nnc(CCCC(C)C)n2C2CC2)c(C)c1` (racemic), the remaining at 1 h in data set [1] turned out to be 88%. The molecule also returned a logD in data set [2] of 3.1. In data set [3], the apparent permeability (Papp) was found to be 0.2 ×10⁻⁶ cm/s. Further, the EC50 in data set [4] was > 20000 nM.
Consider `Cc1ccc(NC(=O)C[C@H](CCC(=O)O)c2noc(-c3cc(C(F)(F)C(C)(C)C)on3)c2C2CC2)c(Cl)c1`, for which the remaining at 1 h in data set [1] worked out at 77%. The same molecule returned a pH-dependent lipophilicity (logD) in data set [2] of 4.3. In data set [4], this molecule yielded a concentration giving a half-maximal response (EC50) of 6 nM.
As to `Cc1ccc(NC(=O)CC(CCC(=O)N(C)C)c2nnc(CCCC(C)C)n2C2CC2)c(C)c1` (racemic), the remaining at 1 h in data set [1] came to 45%. The molecule further showed a logD in data set [2] of 3.8. Besides, the Papp in data set [3] is 7 ×10⁻⁶ cm/s. For the same molecule, the midpoint of the response in data set [4], the EC50, lay at 2700 nM.
On the same counts, the results for `Cc1ccc(NC(=O)CC(CCC(=O)O)c2nnc(CCCC(C)C)n2C2CC2)c(C)c1` (racemic) are 91%, 2.9, 0.2 ×10⁻⁶ cm/s and > 20000 nM.
For the molecule `CCN(c1ccc(C(O)(C(F)(F)F)C(F)(F)F)cc1)S(=O)(=O)c1ccc([N+](=O)[O-])cc1`, in data set [4], the EC50 amounted to 190 nM.
As to `CC(C)(C)C(F)(F)c1cc(-c2onc([C@@H](CCC(=O)O)CC(=O)Nc3ccc(F)cc3Cl)c2C2CC2)no1`, the remaining at 1 h in data set [1] is 90%. The logD in data set [2] worked out at 4. Moreover, the midpoint of the response in data set [4], the EC50, lay at 6 nM.
Consider `Cc1ccc(NC(=O)C[C@H](CCC(=O)O)c2noc(-c3cc(C(F)(F)C(C)C)on3)c2C2CC2)c(Cl)c1`, for which the remaining at 1 h in data set [1] turned out to be 74%. The same molecule came in with a logD in data set [2] of 4. The same molecule displayed an EC50 in data set [4] of 7 nM.
Consider `Cc1ccc(NC(=O)C[C@H](CCC(=O)O)c2noc(-c3cc(CCC(C)C)on3)c2C2CC2)c(Cl)c1`, for which the remaining at 1 h in data set [1] amounted to 79%. In data set [2], this molecule yielded a logD of 4.3. In addition, the EC50 in data set [4] is 8 nM.
Regarding `Cc1ccc(NC(=O)C[C@H](CCC(=O)[O-])c2noc(-c3ncc(CC(C)C)s3)c2C2CC2)c(Cl)c1.[Na+]`, the remaining at 1 h in data set [1] is 82%. For the same molecule, the logD in data set [2] turned out to be 4. The Papp in data set [3] amounted to 28 ×10⁻⁶ cm/s. The same molecule registered an EC50 in data set [4] of 120 nM.
On the same counts, the results for `Cc1ccc(NC(=O)C[C@H](CCC(=O)[O-])c2noc(-c3ncc(CC(C)C)o3)c2C2CC2)c(Cl)c1.[Na+]` are 75%, 3.7, 32 ×10⁻⁶ cm/s and 660 nM.
Take `CC(C)(C)C(F)(F)c1cc(-c2onc([C@@H](CCC(=O)O)CC(=O)Nc3ccc(Cl)cc3F)c2C2CC2)no1`: in data set [1], the remaining at 1 h amounted to 107%. In data set [2], this molecule yielded a pH-dependent lipophilicity (logD) of 4.2. In data set [4], this molecule came in with an EC50 of 7 nM.
Regarding `Cc1ccc(NC(=O)C[C@H](CCC(=O)O)c2noc(-c3cc(CC(C)(C)C)on3)c2C2CC2)c(Cl)c1`, in data set [1], the remaining at 1 h is 84%. This molecule gave a logD in data set [2] of 4.2. For the same molecule, in data set [4], the response was half-maximal at 7 nM (EC50).
Consider `Cc1ccc(NC(=O)CC(CCC(N)=O)c2nnc(CCCC(C)C)n2C2CC2)c(C)c1` (racemic), for which the remaining at 1 h in data set [1] was 44%. This molecule displayed a logD in data set [2] of 3.4. Besides, in data set [3], the Papp was 0.8 ×10⁻⁶ cm/s. The molecule also had an EC50 in data set [4] of 16000 nM.
As to `Cc1ccc(NC(=O)C[C@H](CCC(=O)[O-])c2noc(-c3noc(CC(C)C)n3)c2C2CC2)c(Cl)c1.[Na+]`, in data set [1], the remaining at 1 h was 90%. For the same molecule, the logD in data set [2] came to 3.6. Also, the Papp in data set [3] was 25 ×10⁻⁶ cm/s. Also, the EC50 in data set [4] was determined as 62 nM.
On the same counts, the results for `CNC(=O)CCC(CC(=O)Nc1ccc(C)cc1C)c1nnc(CCCC(C)C)n1C1CC1` (racemic) are 65%, 3.5, 1.5 ×10⁻⁶ cm/s and 6400 nM.
With `Cc1ccc(NC(=O)C[C@H](CCC(=O)O)c2noc(-c3cc(C(F)(F)CC(C)C)on3)c2C2CC2)c(Cl)c1`, the remaining at 1 h in data set [1] is 78%. Also, the logD in data set [2] worked out at 4.4. For the same molecule, the EC50 in data set [4] came out at 8 nM.
On to `Cc1ccc(NC(=O)CC(CCN(C)C)c2nnc(CCCC(C)C)n2C2CC2)c(C)c1` (racemic), for which the remaining at 1 h in data set [1] amounted to 85%. In data set [2], the logD was determined as 3.3. The Papp in data set [3] is 0.8 ×10⁻⁶ cm/s. For the same molecule, the EC50 in data set [4] came to 19000 nM.
On to `Cc1ccc(NC(=O)C[C@H](CCC(=O)[O-])c2noc(-c3cc(CC(C)C)on3)c2C2CC2)c(Cl)c1.[Na+]`, for which the remaining at 1 h in data set [1] was determined as 74%. Besides, in data set [2], the logD came to 3.9. Besides, in data set [3], the Papp came out at 36 ×10⁻⁶ cm/s. In data set [4], this molecule showed an EC50 of 14 nM.
Take `CC(=O)N1C[C@H](C(=O)Nc2ccc(C)cc2C)[C@@H](c2nnc([C@H]3C[C@@H](CC(C)C)C3)n2C2CC2)C1`: in data set [1], the remaining at 1 h worked out at 61%. In addition, in data set [2], the logD stood at 4.3. In addition, in data set [3], the Papp worked out at 20 ×10⁻⁶ cm/s.
Regarding `Cc1ccc(NC(=O)C[C@H](CCC(=O)[O-])c2noc(-c3csc(CC(C)C)n3)c2C2CC2)c(Cl)c1.[Na+]`, in data set [1], the remaining at 1 h was 82%. This molecule also displayed a logD in data set [2] of 3.8. Also, the Papp in data set [3] was 34 ×10⁻⁶ cm/s. The same molecule returned an EC50 in data set [4] of 3800 nM.
As for `Cc1ccc(NC(=O)CC(CCO)c2nnc(CCCC(C)C)n2C2CC2)c(C)c1` (racemic), the remaining at 1 h in data set [1] was determined as 21%. In data set [2], this molecule yielded a logD of 3.5. Moreover, in data set [3], the Papp was 11 ×10⁻⁶ cm/s. This molecule yielded an EC50 in data set [4] of 440 nM.
Regarding `CC(=O)NCCC(CC(=O)Nc1ccc(C)cc1C)c1nnc(CCCC(C)C)n1C1CC1` (racemic), in data set [1], the remaining at 1 h stood at 39%. This molecule registered a logD in data set [2] of 3.5. For the same molecule, the Papp in data set [3] turned out to be 1.3 ×10⁻⁶ cm/s. The molecule further returned an EC50 in data set [4] of 11000 nM.

Values taken from ChEMBL document CHEMBL4480411, “Discovery of Second Generation RORγ Inhibitors Composed of an Azole Scaffold” (J Med Chem, 2019).
